79 compounds from ChEMBL document CHEMBL4400549, “DPD-Inspired Discovery of Novel LsrK Kinase Inhibitors: An Opportunity To Fight Antimicrobial Resistance” (J Med Chem, 2019) can be followed below.

Assay [1] deals with T1, Autoinducer-2 kinase (Salmonella typhimurium (strain LT2 / SGSC1412 / ATCC 700720)) (UniProt Q8ZKQ6).
T1 sequence (whole entry): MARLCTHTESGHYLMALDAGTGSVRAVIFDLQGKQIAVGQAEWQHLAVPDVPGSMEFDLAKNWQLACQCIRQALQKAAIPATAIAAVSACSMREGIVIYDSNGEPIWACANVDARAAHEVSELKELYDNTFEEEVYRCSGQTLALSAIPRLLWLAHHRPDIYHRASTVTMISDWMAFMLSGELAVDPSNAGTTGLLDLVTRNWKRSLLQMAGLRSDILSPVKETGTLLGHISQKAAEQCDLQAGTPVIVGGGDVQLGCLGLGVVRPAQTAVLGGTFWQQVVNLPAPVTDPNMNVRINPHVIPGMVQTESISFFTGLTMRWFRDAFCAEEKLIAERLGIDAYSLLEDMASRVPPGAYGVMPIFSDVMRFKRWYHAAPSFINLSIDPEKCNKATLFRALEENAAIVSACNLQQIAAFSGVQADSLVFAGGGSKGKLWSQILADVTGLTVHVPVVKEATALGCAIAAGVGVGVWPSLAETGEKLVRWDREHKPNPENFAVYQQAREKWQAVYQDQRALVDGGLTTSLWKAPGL
In words: Inhibition of Salmonella typhimurium LsrK expressed in Escherichia coli MET1158 at 200 uM using (S)-DPD as substrate after 15 mins by Kinase Glo luminescence assay relative to control. The conditions noted are these: Salmonella enterica subsp. enterica serovar Typhimurium. The method, boiled down: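 Compound at 200 µM in triplicate with 300 nM LsrK, 300 µM (S)-DPD and 100 µM ATP in 25 mM triethanolamine pH 7.4, 200 µM MgCl2, 0.1 mg/mL BSA; 15 min incubation, then Kinase Glo reagent; luminescence read after 30 min; percent inhibition.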
For orientation: Kinase-Glo reads ATP consumption through a luciferase reaction.

Assay [2] has as its target Glycerol kinase (Escherichia coli (strain K12)) (UniProt P0A6F3). In words: Inhibition of Escherichia coli K12 glycerokinase at 25 to 500 uM using glycerol as substrate after 15 mins by Kinase Glo luminescence assay. Particulars: Escherichia coli K-12. The method, boiled down: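 E. coli glycerokinase 0.3 U/mL with 300 µM glycerol, then 100 µM ATP; run as the LsrK protocol (triethanolamine pH 7.4 buffer, 15 min incubation, Kinase Glo luminescence read after 30 min).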

The target in another assay is T2, Autoinducer-2 kinase (Salmonella typhimurium (strain LT2 / SGSC1412 / ATCC 700720), UniProt Q8ZKQ6).
T2 sequence (Q8ZKQ6 whole entry): T1 sequence (whole entry)
In words: Inhibition of Salmonella typhimurium LsrK expressed in Escherichia coli MET1158 using (S)-DPD as substrate after 15 mins by Kinase Glo luminescence assay. On the set-up: species or system Salmonella enterica subsp. enterica serovar Typhimurium. The method, boiled down:
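Dose-response at 6 concentrations (25–500 µM); 300 nM LsrK, 300 µM (S)-DPD, 100 µM ATP in 25 mM triethanolamine pH 7.4, 200 µM MgCl2, 0.1 mg/mL BSA plus Triton X-100; 15 min, Kinase Glo readout after 30 min; IC50 by four-parameter logistic fit; mean ±SD of two independent experiments (n = 4).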

The structures appear in SMILES notation. pIC50: −log10 of the molar value.

Sequence of Glycerol kinase (Escherichia coli (strain K12)) (P0A6F3 whole entry): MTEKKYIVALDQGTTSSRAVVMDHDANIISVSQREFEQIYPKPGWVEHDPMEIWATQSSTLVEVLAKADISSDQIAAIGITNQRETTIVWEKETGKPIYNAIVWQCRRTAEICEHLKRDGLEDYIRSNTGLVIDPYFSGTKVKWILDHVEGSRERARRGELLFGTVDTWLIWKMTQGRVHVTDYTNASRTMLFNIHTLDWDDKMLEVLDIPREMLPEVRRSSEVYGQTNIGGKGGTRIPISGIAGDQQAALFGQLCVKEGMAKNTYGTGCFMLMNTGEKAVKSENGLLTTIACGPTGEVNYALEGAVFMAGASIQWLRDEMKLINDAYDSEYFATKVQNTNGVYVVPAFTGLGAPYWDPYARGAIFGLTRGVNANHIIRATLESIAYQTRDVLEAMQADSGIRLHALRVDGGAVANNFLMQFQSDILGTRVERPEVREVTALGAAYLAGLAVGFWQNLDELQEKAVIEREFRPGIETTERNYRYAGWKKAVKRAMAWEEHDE

In the case of `Cn1nc(-c2ccccc2)cc1C1COC2(CCOCC2)O1` (stereo not given), the inhibition (as a rule, the drop in the measured response relative to a control, in per cent) in assay [1] is 31.1%.
The compound `Cn1nc(-c2ccccc2)cc1C(O)CO` (stereo not given) came in with an inhibition in assay [1] of 0%.
The same measure, in the same setting: the figure for `Cc1nc(-c2ccccc2)cc(C2COC3(CCCCC3)O2)n1` (stereo not given) is 9.41%; for `CC(C)c1cc(C(O)CO)[nH]n1` (stereo not given) it is 0%.
In assay [1], `OCC(O)c1cc(C2CC2)nc(-c2ccccc2)n1` (stereo not given) displayed an inhibition of 21.6%.
On to `Cn1nc(-c2ccco2)cc1C1COC2(CCCCC2)O1` (stereo not given), for which the inhibition result is “Dose-dependent effect” in assay [2] and 51.6% in assay [1]. In addition, the pIC50 (commonly the negative decadic logarithm of the IC50, by convention in mol/L) against Autoinducer-2 kinase was 3.55.
`OCC(O)c1cc(-c2ccccc2)nc(C2CC2)n1` (stereo not given): the inhibition in assay [1] was 24.5%.
Still for that read-out and setting: the figure for `OCC(O)c1cc(-c2ccco2)n[nH]1` (stereo not given) is 0%; for `Cn1nc(-c2cccs2)cc1C(O)CO` (stereo not given) it is 0%; for `c1ccc(-c2cc(C3COC4(CCCCC4)O3)n(-c3ccccc3)n2)cc1` (stereo not given) it is 0%.
On the same count and under the same terms, the figure for `Oc1ccc2cc(C3COC4(CCCCC4)O3)ncc2c1` (stereo not given) is 28.6%; for `Cc1nc(C2CC2)cc(C(O)CO)c1C(=O)O` (stereo not given) it is 1.33%; for `OCC(O)c1cc(C2CC2)n[nH]1` (stereo not given) it is 0%.
The same measure, in the same setting: the figure for `CCOC(=O)c1c(C2COC3(CCCCC3)O2)cc(-c2ccccc2)nc1C` (stereo not given) is 0.1%; for `Cn1nc(-c2ccccc2)cc1C1COC2(CCCC2)O1` (stereo not given) it is 5.56%; for `CN(C)c1ccc(-c2cc(C3COC4(CCCCC4)O3)n(C)n2)cc1` (stereo not given) it is 0.19%.
Take `Cc1nc(-c2ccccc2)cc(C(O)CO)n1` (stereo not given): the inhibition in assay [1] was found to be 0.22%.
For `Cn1nc(-c2cccnc2)cc1C1COC2(CCCCC2)O1` (stereo not given), the inhibition in assay [1] was 4.92%.
Still for that read-out and setting: the result for `Cc1cc(-c2ccccc2)nn1C` reads 2.01%.
`Cn1nc(-c2ccccc2)cc1C1COC2(CCCCC2)O1` (stereo not given) gave an inhibition in assay [1] of 78%. Also, the pIC50 against Autoinducer-2 kinase is 3.92.
Take `c1ccc(-c2cc(C3COC4(CCCCC4)O3)n(C3CCCC3)n2)cc1` (stereo not given): the inhibition in assay [1] turned out to be 0%.
As for `OCC(O)c1cc2c(F)cccc2cn1` (stereo not given), the inhibition in assay [1] was found to be 0.65%.
Take `OCC(O)c1cc(C23CC4CC(CC(C4)C2)C3)n[nH]1` (stereo not given): the inhibition in assay [1] was determined as 0%.
Turning to `Fc1cccc2cnc(C3COC4(CCCCC4)O3)cc12` (stereo not given), the inhibition in assay [1] came to 1.76%.
The same measure, in the same setting: the figure for `Cc1ccc2cnc(C3COC4(CCCCC4)O3)cc2c1` (stereo not given) is 1.66%.
As to `Cc1cccc(-c2cc(C3COC4(CCCCC4)O3)n(C)n2)c1` (stereo not given), the inhibition in assay [1] is 1.07%.
Take `Cn1nc(-c2ccccc2)cc1C1COC2(CCCCCC2)O1` (stereo not given): the inhibition in assay [1] amounted to 0%.
In turn, `Cn1nc(-c2cccc(C#N)c2)cc1C1COC2(CCCCC2)O1` (stereo not given) came in with an inhibition in assay [1] of 0%.
Same read-out and setting: the figure for `c1ccc(-c2cc(C3COC4(CCCCC4)O3)nc(C3CC3)n2)cc1` (stereo not given) is 15.2%.
For `Cn1nc(C2CCCC2)cc1C1COC2(CCCCC2)O1` (stereo not given), the inhibition in assay [1] came to 0%.
Same read-out and setting: the result for `CC(C)c1cc(C2COC3(CCCCC3)O2)n(C)n1` (stereo not given) reads 0%; that for `Cn1nc(-c2cc3ccccc3[nH]2)cc1C1COC2(CCCCC2)O1` (stereo not given), 4.38%; that for `Cn1nc(-c2ccco2)cc1C(O)CO` (stereo not given), 0%.
`Cc1nc(-c2ccccc2)cc(C(O)CO)c1C(=O)O` (stereo not given) had an inhibition in assay [1] of 0.81%.
`OCC(O)c1cc(C2CC2)nc(-c2ccccn2)n1` (stereo not given) returned an inhibition in assay [1] of 2.94%.
For the compound `CC(=O)N1CCC2(CC1)OCC(c1cc(-c3ccccc3)nn1C)O2` (stereo not given), the inhibition in assay [1] turned out to be 2.07%.
The compound `CCOC(=O)c1c(C2COC3(CCCCC3)O2)cc(C2CC2)nc1C` (stereo not given) showed an inhibition in assay [1] of 0.36%.
As for `CCCc1nc(-c2cccs2)cc(C2COC3(CCCCC3)O2)n1` (stereo not given), the inhibition in assay [1] came out at 0.96%.
As for `c1cc2cc(C3COC4(CCCCC4)O3)ncc2s1` (stereo not given), the inhibition in assay [1] was determined as 11.1%.
In assay [1], `CCn1nc(-c2ccccc2)cc1C1COC2(CCCCC2)O1` (stereo not given) showed an inhibition of 0%.
In turn, `OCC(O)c1cc(-c2cccs2)nc(-c2cccc(F)c2)n1` (stereo not given) came in with an inhibition in assay [1] of 19.8%.
The compound `c1ccc2cc(C3COC4(CCCCC4)O3)ncc2c1` (stereo not given) registered an inhibition in assay [1] of 14.9%.
As for `OCC(O)c1cc2ccc(O)cc2cn1` (stereo not given), the inhibition in assay [1] was 1.67%.
For `Cn1nc(C2CCCC2)cc1C(O)CO` (stereo not given), the inhibition in assay [1] is 0%.
`c1c(C23CC4CC(CC(C4)C2)C3)n[nH]c1C1COC2(CCCCC2)O1` (stereo not given) returned an inhibition in assay [1] of 0%.
`Fc1cccc(-c2nc(-c3cccs3)cc(C3COC4(CCCCC4)O3)n2)c1` (stereo not given) came in with an inhibition in assay [1] of 0.2%.
Still for that read-out and setting: the figure for `c1ccc(-c2nc(C3CC3)cc(C3COC4(CCCCC4)O3)n2)cc1` (stereo not given) is 0.76%; for `Cn1nc(-c2ccon2)cc1C1COC2(CCCCC2)O1` (stereo not given) it is 9.83%; for `OCC(O)c1cc2ccsc2cn1` (stereo not given) it is 0.17%.
Regarding `OCC(O)c1cc2ccoc2cn1` (stereo not given), the inhibition in assay [1] was found to be 2.07%.
Turning to `OCC(O)c1cc(-c2ccccc2)n[nH]1` (stereo not given), in assay [1], the inhibition came out at 0%.
In the case of `OCC(O)c1cc(-c2cccs2)n[nH]1` (stereo not given), the inhibition in assay [1] came to 0%.
For the compound `c1ccc(-c2nc(C3CC3)cc(C3COC4(CCCCC4)O3)n2)nc1` (stereo not given), in assay [1], the inhibition was found to be 21.2%.
For `OCC(O)c1cc2ccccc2cn1` (stereo not given), in assay [1], the inhibition was determined as 0.48%.
On the same count and under the same terms, the figure for `c1csc(-c2cc(C3COC4(CCCCC4)O3)[nH]n2)c1` (stereo not given) is 26.5%; for `OCC(O)c1cc(C2CCCC2)n[nH]1` (stereo not given) it is 0%.
As to `Cn1nc(C2CC2)cc1C1COC2(CCCCC2)O1` (stereo not given), in assay [1], the inhibition came to 0%.
On to `CCCc1nc(-c2cccs2)cc(C(O)CO)n1` (stereo not given), for which the inhibition in assay [1] came to 47.8%.
With `CC(C)c1cc(C(O)CO)n(C)n1` (stereo not given), in assay [1], the inhibition turned out to be 0%.
`Cn1nc(-c2cccs2)cc1C1COC2(CCCCC2)O1` (stereo not given) gave an inhibition in assay [1] of 0%.
Still for that read-out and setting: the figure for `Cc1ccc2cnc(C(O)CO)cc2c1` (stereo not given) is 0.4%; for `Cn1nc(C2CCCCC2)cc1C1COC2(CCCCC2)O1` (stereo not given) it is 1.51%.
In turn, `c1ccc(-c2cc(C3COC4(CCCCC4)O3)[nH]n2)cc1` (stereo not given) gave an inhibition in assay [1] of 53.6%. The compound also gave a negative-log IC50 (pIC50) against Autoinducer-2 kinase of 3.32.
As to `Cn1nc(C23CC4CC(CC(C4)C2)C3)cc1C(O)CO` (stereo not given), the inhibition in assay [1] came to 0%.
`c1ccc(-c2cc(C3COC4(CCCCC4)O3)n(C3CC3)n2)cc1` (stereo not given) returned an inhibition in assay [1] of 0%.
In turn, `Cc1nc(C2CC2)cc(C2COC3(CCCCC3)O2)c1C(=O)O` (stereo not given) showed an inhibition in assay [1] of 6.26%.
As to `c1coc(-c2cc(C3COC4(CCCCC4)O3)[nH]n2)c1` (stereo not given), the inhibition entry in assay [2] is “Dose-dependent effect”; in assay [1] it was 43.5%. This compound also gave a negative-log IC50 (pIC50) against Autoinducer-2 kinase of 3.42.
`CC(C)n1nc(-c2ccccc2)cc1C1COC2(CCCCC2)O1` (stereo not given) registered an inhibition in assay [1] of 0%.
In assay [1], `Cn1nc(C23CC4CC(CC(C4)C2)C3)cc1C1COC2(CCCCC2)O1` (stereo not given) registered an inhibition of 0%.
On the same count and under the same terms, the result for `Cc1nc(-c2ccccc2)cc(C2COC3(CCCCC3)O2)c1C(=O)O` (stereo not given) reads 0%; that for `Cn1nc(-c2cc(F)cc(Cl)c2)cc1C1COC2(CCCCC2)O1` (stereo not given), 4.42%; that for `c1c(C2CCCC2)n[nH]c1C1COC2(CCCCC2)O1` (stereo not given), 0%.
In assay [1], `Cn1nc(C2CC2)cc1C(O)CO` (stereo not given) showed an inhibition of 0%.
In assay [1], `c1cc2cc(C3COC4(CCCCC4)O3)ncc2o1` (stereo not given) displayed an inhibition of 5.75%.
On the same count and under the same terms, the figure for `Cc1nc2cnc(C(O)CO)cc2s1` (stereo not given) is 0.1%.
In assay [1], `N#CCCn1nc(-c2ccccc2)cc1C1COC2(CCCCC2)O1` (stereo not given) had an inhibition of 0%.
Same read-out and setting: the result for `c1c(C2CC2)n[nH]c1C1COC2(CCCCC2)O1` (stereo not given) reads 1.47%; that for `CC(C)c1cc(C2COC3(CCCCC3)O2)[nH]n1` (stereo not given), 7.14%; that for `Cc1nc2cc(C3COC4(CCCCC4)O3)ncc2s1` (stereo not given), 6.32%.
